Most compounds without a hit are left out; they make up all but 2.8% or so of the library.
ABHD4 inh = ABHD4 inhibitors, primary screen, biochemical, fluorescence polarization, mouse | (Lyso)-N-acylphosphatidylethanolamine lipase (Mus musculus), Q8VD66 | purified mABHD4, FP-Rh probe fluorescence polarization | hit rate 0.54% among 370,000 | inhibition, % at 8.92 µM;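 active means inhibition exceeding the mean over every tested compound plus 3 SD, cut at about 30% in these data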
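system = mouse ABHD4 enzyme, wild type | medium = HEPES pH 7.0, NaCl, Pluronic buffer | also added = FP-Rh probe | incubation = Enzyme–compound pre-incubation 45 min, then probe 60 min, both 25 °C | technique = fluorescence polarization, excitation 525 nm, emission 598 nm, BODIPY TMR filters | controls = S159A mutant high control, sample median low control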
PAFAH1B3 FP inh = PAFAH1B3 enzyme inhibitors, primary screen, biochemical, fluorescence polarization, human | Platelet-activating factor acetylhydrolase IB subunit alpha1 (Homo sapiens), Q15102 | recombinant PAFAH1B3, FP-rhodamine probe | inhibition, % at 3.39 µM | hit rate 0.28% among 340,000;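 active means inhibition above the screen-wide average of all tested compounds plus 3 SD, cut at about 25% in these data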
Target sequence (Q15102 whole entry, looked up): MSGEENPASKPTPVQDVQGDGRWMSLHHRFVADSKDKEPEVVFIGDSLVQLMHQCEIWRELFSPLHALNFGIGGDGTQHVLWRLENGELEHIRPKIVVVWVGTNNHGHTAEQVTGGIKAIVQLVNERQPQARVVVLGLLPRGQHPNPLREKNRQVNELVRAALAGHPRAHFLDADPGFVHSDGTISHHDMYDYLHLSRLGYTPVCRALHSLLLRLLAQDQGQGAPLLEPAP
pPAFAH FP inh = pPAFAH enzyme inhibitors, primary screen, biochemical, fluorescence polarization, human; Platelet-activating factor acetylhydrolase (Homo sapiens), Q13093; recombinant pPAFAH, FP-rhodamine probe fluorescence polarization; inhibition, % at 3.39 µM; hit rate 1.5% among 330,000; AID 463082, 2010;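 active means inhibition above the mean inhibition across the screen plus 3 SD, cut at about 25% in these data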;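 further: inhibitors block binding of the rhodamine activity-based probe so polarization drops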
HTRA1 inhibitor = HTRA1 serine protease inhibitors, primary screen, biochemical, fluorescence polarization, HTS. recombinant HTRA1, FP-rhodamine activity-based probe. hit rate 0.5% among 340,000. inhibition, % at 5.96 µM; in the data active means inhibition above about 36%
PAFAH1B2 inh = PAFAH1B2 enzyme inhibitors, primary screen, biochemical, fluorescence polarization, human; Platelet-activating factor acetylhydrolase IB subunit alpha2 (Homo sapiens), P68402; recombinant PAFAH1B2, FP-rhodamine activity probe; inhibition, % at 3.39 µM; hit rate 1.2% among 340,000; AID 492953, 2010;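 active means inhibition above the mean of all tested compounds plus 3 SD, cut at about 24% in these data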
Target sequence (P68402 whole entry, looked up): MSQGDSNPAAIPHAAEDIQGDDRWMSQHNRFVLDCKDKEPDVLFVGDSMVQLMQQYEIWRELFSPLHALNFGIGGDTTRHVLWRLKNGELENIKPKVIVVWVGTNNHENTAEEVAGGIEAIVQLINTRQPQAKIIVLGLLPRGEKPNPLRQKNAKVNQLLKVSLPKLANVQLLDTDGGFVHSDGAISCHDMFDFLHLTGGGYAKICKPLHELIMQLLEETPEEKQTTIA
PAFAH2 inh = PAFAH2 enzyme inhibitors, primary screen, biochemical, fluorescence polarization, human; Platelet-activating factor acetylhydrolase 2, cytoplasmic (Homo sapiens), Q99487; recombinant PAFAH2, FP-rhodamine activity probe; inhibition, % at 3.39 µM; hit rate 0.99% among 340,000; AID 492956, 2010;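 active means inhibition above the mean over all tested compounds plus 3 SD, cut at about 30% in these data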;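 further: inhibitors block probe labeling of enzyme so polarization drops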
mABHD4 conf = ABHD4 inhibitors, retest, confirmation, biochemical, fluorescence polarization, mouse | shares compounds with ABHD4 inh | purified mABHD4, FP-Rh probe fluorescence polarization | inhibition, % at 8.92 µM | hit rate 55% among 1,800;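 active means mean inhibition across replicates above the hit cutoff set in the primary screen, cut at about 30% in these data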
Each line names hits and unclear results; the compound was inactive in the other large screens (follow-up assays come after a bar, where shown).

CC(NC(=O)COC(=O)c1ccccc1O)c1ccccc1 (stereo unspecified)	none (no result: PAFAH1B3 FP inh, pPAFAH FP inh, PAFAH1B2 inh, PAFAH2 inh)
COc1c(F)c(F)c(C(=O)Nc2ccc(N3CCN(C(C)=O)CC3)c(Cl)c2)c(F)c1F	ABHD4 inh 30.6 | mABHD4 conf inactive
O=C(O)c1cc(NN=Nc2cccc(S(=O)(=O)O)c2)cc([N+](=O)[O-])c1	ABHD4 inh 38.8 | mABHD4 conf 35.5
O=C(CCc1ccc(O)c(O)c1)N/N=C/c1cc2c(cc1[N+](=O)[O-])OCO2	ABHD4 inh 31 (no result: pPAFAH FP inh) | mABHD4 conf 38
C/C(=N\Nc1ccc(S(=O)(=O)Nc2ccccc2)cc1[N+](=O)[O-])c1ccncc1	none (no result: PAFAH1B3 FP inh, HTRA1 inhibitor, PAFAH1B2 inh, PAFAH2 inh)
Cc1ccc(CSc2nnc(-c3cc(-c4ccc(F)cc4)n[nH]3)n2N)cc1	none (no result: PAFAH1B3 FP inh, pPAFAH FP inh, HTRA1 inhibitor, PAFAH1B2 inh, PAFAH2 inh)
CCC(CC)C(=O)NCc1ccc2c(c1)cc(C)n2C	none
COc1ccc2c(c1)Sc1ccc(Cl)cc1N2	ABHD4 inh 34 (no result: PAFAH1B3 FP inh, pPAFAH FP inh, HTRA1 inhibitor, PAFAH1B2 inh, PAFAH2 inh) | mABHD4 conf 34
CC1(C)CC(=O)C2=C(C1)c1c(ccc3ccccc13)NC2c1ccc(C(=O)O)cc1 (stereo unspecified)	none
O=C(Oc1nsnc1N1CCOCC1)c1ccccc1	none
Cc1cc(NC(=O)CSc2nnnn2C)n(-c2ccccc2)n1	ABHD4 inh 56.5 | mABHD4 conf inactive
NCC(O)COCCC12CC3CC(CC(C3)C1)C2 (stereo unspecified)	none
CN1c2ccsc2/C(=N/Nc2ccccc2)CS1(=O)=O	ABHD4 inh 31.9 | mABHD4 conf inactive
Cc1c(C(c2ccccc2O)c2c(C)n(C)n(-c3ccccc3)c2=O)c(=O)n(-c2ccccc2)n1C	none
O=C(CSc1nnc(-c2ccccc2)n1-c1ccccc1)NN=Cc1ccc(-c2ccccc2)cc1	none (no result: PAFAH1B3 FP inh, pPAFAH FP inh, HTRA1 inhibitor, PAFAH1B2 inh, PAFAH2 inh)
CC1=NN(C(N)=S)C(=O)C1N=Nc1c(Br)cc(Br)cc1Br (stereo unspecified)	ABHD4 inh 30.1 | mABHD4 conf 57.0
CC1=NN(C(N)=S)C(=O)C1N=Nc1c(C)cc(C)cc1C (stereo unspecified)	none
C[C@H]1CCCN1c1cccc2c1S(=O)(=O)N1CC[C@H](C1)O2	none (no result: PAFAH1B3 FP inh, pPAFAH FP inh, HTRA1 inhibitor, PAFAH1B2 inh, PAFAH2 inh)
O=C1N=c2ccccc2=C1c1sc(=O)[nH]c1O	none (no result: PAFAH1B3 FP inh, HTRA1 inhibitor, PAFAH1B2 inh, PAFAH2 inh)
O=C(O)c1cc(NN=Nc2cccc([N+](=O)[O-])c2)cc([N+](=O)[O-])c1	ABHD4 inh 69.0, pPAFAH FP inh 27.0 | mABHD4 conf 73.2
NC(CO)C(=O)NNCc1ccc(O)c(O)c1O (stereo unspecified)	ABHD4 inh 37, pPAFAH FP inh 28 | mABHD4 conf inactive
COc1ccc(N2C(=O)CS/C2=C\[N+](=O)[O-])cc1	ABHD4 inh 30.2 | mABHD4 conf inactive
Nc1ncnc2c1CN(Cc1ccccc1)CC2	ABHD4 inh 72 (no result: pPAFAH FP inh) | mABHD4 conf inactive
O=C(N1CCCCC1)C1(c2ccccc2)CCOCC1	none
CCN(CC)S(=O)(=O)c1ccc(C(=O)NCc2ccc3c(c2)cc(C)n3C)cc1	ABHD4 inh 104 | mABHD4 conf inactive
COc1cc(C(=O)OCC(=O)N2CCCC2=O)cc(OC)c1C	ABHD4 inh 44.6 | mABHD4 conf inactive
CC(=O)Oc1cccc2c1C(=O)c1c(OC(C)=O)cc(C(=O)O)cc1C2=O	ABHD4 inh 48.0 | mABHD4 conf inactive
COc1ccccc1CNc1nc(NCCOc2ccccc2)c2sccc2n1	ABHD4 inh 37.1 (no result: PAFAH1B3 FP inh, pPAFAH FP inh, HTRA1 inhibitor, PAFAH1B2 inh, PAFAH2 inh) | mABHD4 conf 40.4
O=C(O)c1cc(NN=Nc2ccc(Br)cc2)cc([N+](=O)[O-])c1	ABHD4 inh 67.7 | mABHD4 conf 67.2
CCCCN1CC[C@@H](C)Oc2cc(Br)ccc2S1(=O)=O	none (no result: PAFAH1B3 FP inh, pPAFAH FP inh, HTRA1 inhibitor, PAFAH1B2 inh, PAFAH2 inh)

Compound activity as filed in PubChem BioAssay.
